In the library only some 3% were active in any assay of this set; here they are far more common.
SENP8 block-1: blocks human SENP8 cleavage of Nedd8 substrate; Q96LD8; recombinant SENP8, Nedd8 substrate fluorescence; inhibition, % at 20 µM; actives 0.64% (n = 360,000); in the data active = inhibition mostly above about 40%, no sharp cut-off; inactive = mostly below about 27%
Target sequence (Q96LD8 whole entry, looked up): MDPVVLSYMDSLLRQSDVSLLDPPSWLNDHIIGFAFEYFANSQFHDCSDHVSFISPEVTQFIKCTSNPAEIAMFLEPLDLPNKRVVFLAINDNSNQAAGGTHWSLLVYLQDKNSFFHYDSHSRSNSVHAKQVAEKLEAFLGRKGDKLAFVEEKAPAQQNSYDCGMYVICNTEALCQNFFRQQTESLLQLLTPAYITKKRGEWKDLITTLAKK
SENP8 block-2: blocks the human protease SENP8; Q96LD8; purified SENP8, Z-RLRGG-aminoluciferin cleavage, luminescence; inhibition, % at 10 µM; actives 1.2% (n = 330,000); AID 2540; in the data active = inhibition above about 50%
UBC13 inh: inhibitors of human UBC13 polyubiquitin chain formation; P61088; TR-FRET; inhibition, % at 20 µM; actives 0.47% (n = 330,000); AID 485273; in the data active = inhibition above about 45%, passing the limit was not always enough
Target sequence (P61088 whole entry, looked up): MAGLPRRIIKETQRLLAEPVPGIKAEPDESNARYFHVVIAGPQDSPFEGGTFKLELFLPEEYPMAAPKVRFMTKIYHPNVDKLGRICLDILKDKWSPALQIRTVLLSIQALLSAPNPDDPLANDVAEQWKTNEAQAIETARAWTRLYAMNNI
Apaf-1 inh: blocks human Apaf-1 apoptosome activity | AID 489030 | actives 0.71% (n = 330,000) | inhibition, % at 20 µM | reconstituted apoptosome caspase-3 activity, DEVD-Rh110 fluorescence; active = inhibition of at least 40% at 20 µM
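Material: reconstituted apoptosome with Apaf-1, cytochrome c, caspase-9, procaspase-3, dATP / Buffer or medium: pH 7.5 Hepes buffer with CHAPS, BSA, DTT / Also added: cytochrome c with DEVD-Rh110 / Schedule: compound with Apaf-1, dATP, procaspase-3 30 min, then 50 min reaction, room temperature / Technique: rhodamine 110 fluorescence at Ex 480/Em 540 nm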
SENP6 inh: SENP6 protease inhibition. Q9GZR1. Recombinant SENP6 catalytic domain, aminoluciferin luminescence. inhibition, % at 10 µM. actives 1.8% (n = 330,000). AID 2599;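 active = inhibition above about 50% at the single tested dose, limit read from the data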
SENP7 block: inhibitors of human SENP7 protease | Q9BQF6 | actives 1.5% (n = 330,000) | inhibition, % at 5 µM | recombinant SENP7, Z-RLRGG-aminoluciferin luminescence, 40 min;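 active = inhibition above about 50% at the single test dose, limit read from the data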
Target sequence (Q9BQF6 706-1050 limits assumed): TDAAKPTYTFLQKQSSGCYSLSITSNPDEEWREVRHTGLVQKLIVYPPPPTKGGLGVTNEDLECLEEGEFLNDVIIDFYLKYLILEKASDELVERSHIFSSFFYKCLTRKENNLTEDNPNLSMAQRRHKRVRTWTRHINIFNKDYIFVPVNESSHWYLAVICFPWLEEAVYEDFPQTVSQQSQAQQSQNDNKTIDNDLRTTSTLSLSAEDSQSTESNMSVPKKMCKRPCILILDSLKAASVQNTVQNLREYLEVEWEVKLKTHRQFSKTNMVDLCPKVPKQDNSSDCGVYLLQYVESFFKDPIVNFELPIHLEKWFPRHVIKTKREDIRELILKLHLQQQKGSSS
SENP8 confirm: confirmation of human SENP8 protease inhibitors; actives 40% (n = 6,200); inhibition, % at 12.5 µM; AID 488912; Recombinant SENP8, Z-RLRGG-aminoluciferin luminescence, 60 min; shares compounds with SENP7 block;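 active = mean inhibition across replicates above about 50%, limit read from the data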
SENP6 confirm: human SENP6 inhibition, confirmed | shares compounds with SENP7 block | recombinant SENP6, Z-RLRGG-aminoluciferin luminescence | inhibition, % at 12.5 µM | actives 58% (n = 6,200) | AID 488915
SENP7 conf: human SENP7 inhibition, confirmed; shares compounds with SENP7 block; recombinant SENP7, Z-RLRGG-aminoluciferin luminescence, 40 min; inhibition, % at 12.5 µM; actives 69% (n = 6,200); AID 488917
Casp3 SENP sel: caspase-3 inhibition (SENP selectivity assay) | shares compounds with SENP7 block | purified caspase-3, Z-DEVD-aminoluciferin luminescence, 60 min | inhibition, % at 12.5 µM | actives 60% (n = 6,200) | AID 488918;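 active = mean inhibition above about 50%, limit read from the data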
SENP luc ctr: interferes with luciferase luminescence in SENP counter-screen. shares compounds with SENP7 block. actives 39% (n = 6,200). Pre-incubated SENP8/Z-RLRGG-aminoluciferin, luciferase luminescence interference. inhibition, % at 12.5 µM. AID 488919;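 active = mean inhibition above about 50% when retested at one dose, limit read from the data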
Large screens that a line does not name were inactive (follow-up assays come after a bar, where shown).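 The calls were made as follows, unless noted: active = mean inhibition above about 50% in the one-dose retest (limit read from the data); inactive = the rest.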

CNc1cncc(-c2ccc(C)cc2)n1	none (no result: SENP8 block-2, UBC13 inh, Apaf-1 inh, SENP6 inh, SENP7 block)
Nc1ccccc1-c1nnc(-c2ccc(-c3ccccc3)cc2)o1	SENP8 block-2 77, SENP7 block 96 | SENP8 confirm inactive | SENP6 confirm inactive | SENP7 conf inactive | Casp3 SENP sel 51 | SENP luc ctr inactive
O=C(CSCc1ccc(F)cc1)Nc1ccccc1	SENP7 block 65.1 | SENP8 confirm inactive | SENP6 confirm inactive | SENP7 conf inactive | Casp3 SENP sel inactive | SENP luc ctr inactive
O=C(O)CCN1C(=O)/C(=C\c2cccc(OCc3ccccc3)c2)SC1=S	SENP8 block-2 96, SENP6 inh 96 | SENP8 confirm inactive | SENP6 confirm inactive | SENP7 conf inactive | Casp3 SENP sel inactive | SENP luc ctr inactive
COC(=O)[C@]12CCCCC=C1N(CCC1=CCCCC1)C(=O)[C@H](CC(=O)N1CCC(c3ccccc3)CC1)C2	none (no result: SENP8 block-2, UBC13 inh, Apaf-1 inh, SENP6 inh, SENP7 block)
O=C(COc1ccc(Cl)cc1Cl)Nc1ccc(Cl)cn1	SENP8 block-2 72, SENP6 inh 84 | SENP8 confirm inactive | SENP6 confirm inactive | SENP7 conf inactive | Casp3 SENP sel 59 | SENP luc ctr inactive
Cc1cccn2cc(CNc3ccccc3)nc12	none
C[C@@H](NC(=O)[C@@H]1CCCN1C(=O)[C@@H]1CCCN1C(=O)c1cccc(Cl)c1)c1ccccc1	none (no result: SENP8 block-2, UBC13 inh, Apaf-1 inh, SENP6 inh, SENP7 block)
COC(=O)[C@H]1C[C@@]2(O)CN(S(=O)(=O)c3ccc(C)cc3)C[C@@]2(OC(=O)NCc2ccco2)C[C@H]1C(=O)OC	none (no result: SENP8 block-2, UBC13 inh, Apaf-1 inh, SENP6 inh, SENP7 block)
N#C/C(=N\Nc1cccc(Cl)c1)C(=O)c1ccccc1	SENP8 block-2 68.9, SENP6 inh 86.7 | SENP8 confirm inactive | SENP6 confirm 73.5 | SENP7 conf 76.1 | Casp3 SENP sel inactive | SENP luc ctr 72.2
O=C(NN/C(=N/S(=O)(=O)c1ccc(Cl)cc1)c1ccccc1)c1ccc(O)cc1	SENP8 block-2 95.1, SENP6 inh 95.7, SENP7 block 97.2 | SENP8 confirm 72.6 | SENP6 confirm 62.6 | SENP7 conf 89.1 | Casp3 SENP sel 87.4 | SENP luc ctr 87.5
Cc1ccc(C)c(NC(=O)c2cc(-c3cc(C)ccc3O)n[nH]2)c1	SENP7 block 66 | SENP8 confirm inactive | SENP6 confirm inactive | SENP7 conf 82 | Casp3 SENP sel inactive | SENP luc ctr inactive
Nc1cc(Cl)nc(N/N=C/c2c(O)ccc3ccccc23)n1	SENP6 inh 58 | SENP8 confirm inactive | SENP6 confirm inactive | SENP7 conf 84 | Casp3 SENP sel inactive | SENP luc ctr inactive
Cc1nn(Cc2ccc(Cl)cc2)c(C)c1NC(=O)Cn1nc([N+](=O)[O-])c(Cl)c1C	none
COc1cccc(NC(=O)COc2ccccc2C(N)=O)c1	SENP6 inh 65 | SENP8 confirm inactive | SENP6 confirm inactive | SENP7 conf 71 | Casp3 SENP sel 75 | SENP luc ctr 52
CCOC(=O)c1ccc(S(=O)(=O)N2CCC(C(=O)NCC3COc4ccccc4O3)CC2)cc1 (stereo not given)	none (no result: SENP8 block-2, UBC13 inh, Apaf-1 inh, SENP6 inh, SENP7 block)
COCCn1c(C)cc(C(=O)COC(=O)c2ccc(Br)o2)c1C	SENP6 inh 50.9 | SENP8 confirm inactive | SENP6 confirm inactive | SENP7 conf 79.9 | Casp3 SENP sel 73.0 | SENP luc ctr 63.7
O=C(NCc1ccccc1Cl)c1cccc(NC(=O)c2ccccc2)c1	none
CC(=O)CSc1ccc(-c2nc3ccccc3[nH]2)cn1	SENP6 inh 78.4, SENP7 block 72.7 | SENP8 confirm 70.5 | SENP6 confirm 67.0 | SENP7 conf 88.1 | Casp3 SENP sel 85.6 | SENP luc ctr 71.8
CSc1ncccc1C(=O)OCC(=O)c1ccccc1	SENP6 inh 53 | SENP8 confirm inactive | SENP6 confirm inactive | SENP7 conf 70 | Casp3 SENP sel 56 | SENP luc ctr inactive
CCN(CC)c1ccc(/C=N/NC(=O)c2nnn(-c3nonc3N)c2CN(C)C2CCCCC2)cc1	none (no result: SENP8 block-2, UBC13 inh, Apaf-1 inh, SENP6 inh, SENP7 block)
O=C(NCc1ccco1)c1cccc2c(-c3ccc(F)c(F)c3)coc12	none (no result: SENP8 block-2, UBC13 inh, Apaf-1 inh, SENP6 inh, SENP7 block)
CNc1nc(Nc2ccc(C)cc2C)c2sccc2n1	none (no result: SENP8 block-2, UBC13 inh, Apaf-1 inh, SENP6 inh, SENP7 block)
COc1ccc(/C=C2\OC(=O)c3c(OC)cccc32)cc1OC	SENP6 inh 62 | SENP8 confirm inactive | SENP6 confirm inactive | SENP7 conf 84 | Casp3 SENP sel 61 | SENP luc ctr inactive
Cc1sc2nc(CSCC(=O)NC3(C#N)CCCCC3)[nH]c(=O)c2c1C	none
CN1C(=O)/C(=C\c2ccc(OC(=O)c3ccco3)cc2)SC1=S	SENP6 inh 73.9, SENP7 block 71.7 | SENP8 confirm inactive | SENP6 confirm inactive | SENP7 conf inactive | Casp3 SENP sel inactive | SENP luc ctr inactive
Cc1ccc(/C=C/c2ccc3cccc(O)c3n2)s1	none
O=C(Nc1cccc(O)c1)c1noc2c1CCc1ccccc1-2	SENP8 block-2 96, SENP6 inh 97, SENP7 block 99 | SENP8 confirm 94 | SENP6 confirm 96 | SENP7 conf 102 | Casp3 SENP sel 94 | SENP luc ctr 92
Cn1cc(Cl)c(C(=O)N/N=C/c2ccc3c4c(cccc24)CC3)n1	SENP7 block 52.9 | SENP8 confirm inactive | SENP6 confirm inactive | SENP7 conf inactive | Casp3 SENP sel inactive | SENP luc ctr inactive
CCCc1cc(CN(C)C(=O)c2ccc(OC3CCN(C(C)=O)CC3)c(OC)c2)[nH]n1	none (no result: SENP8 block-2, UBC13 inh, Apaf-1 inh, SENP6 inh, SENP7 block)
CC1(OC(=O)C2CCCC2)C(=O)C=C2C=C(c3ccsc3)N(C3CCCC3)C=C2C1=O (stereo not given)	none
Cc1ccc(-c2nnc3sc(-c4ccncc4)nn23)cc1	SENP7 block 56.8 | SENP8 confirm inactive | SENP6 confirm inactive | SENP7 conf inactive | Casp3 SENP sel inactive | SENP luc ctr inactive
Cc1ccc(SCC(=O)Nc2cc([N+](=O)[O-])ccc2O)cc1	SENP8 block-2 78.6 | SENP8 confirm inactive | SENP6 confirm inactive | SENP7 conf 56.8 | Casp3 SENP sel inactive | SENP luc ctr inactive
O=C(NCc1cccc(C(F)(F)F)c1)c1ccc2sc([C@H]3C[C@H](O)[C@@H](CO)O3)nc2c1	none (no result: SENP8 block-2, UBC13 inh, Apaf-1 inh, SENP6 inh, SENP7 block)
CC(=O)c1sc(NC(=O)c2ccccc2)nc1-c1ccccc1	SENP8 block-2 63.1, SENP6 inh 75.1, SENP7 block 61.4 | SENP8 confirm inactive | SENP6 confirm 70.7 | SENP7 conf 88.4 | Casp3 SENP sel 50.9 | SENP luc ctr 53.6
